Screens from PubChem.
An excerpt weighted towards active compounds, which were near 1.2% of everything screened.
TbHK1 inh: blocks Trypanosoma brucei hexokinase 1 activity; inhibition, % at 10 µM; actives 0.11% (n = 220,000); AID 1430; recombinant TbHK1, G6PDH-coupled NADH A340;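 active means inhibition of 50% or more in the single-dose primary screen; inactive means inhibition below 50%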
HKDC1 inhibitor: HKDC1 (human) hexokinase inhibition. Q2TB90. recombinant HKDC1, G6PDH/diaphorase resazurin coupled fluorescence. inhibition, % at 20 µM. actives 0.16% (n = 340,000);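 active means inhibition above about 35% when tested at 20 µM, limit read from the data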;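 further: plate controls were DMSO wells with enzyme for no effect and DMSO wells lacking enzyme for full effect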
Target sequence (Q2TB90 whole entry, looked up): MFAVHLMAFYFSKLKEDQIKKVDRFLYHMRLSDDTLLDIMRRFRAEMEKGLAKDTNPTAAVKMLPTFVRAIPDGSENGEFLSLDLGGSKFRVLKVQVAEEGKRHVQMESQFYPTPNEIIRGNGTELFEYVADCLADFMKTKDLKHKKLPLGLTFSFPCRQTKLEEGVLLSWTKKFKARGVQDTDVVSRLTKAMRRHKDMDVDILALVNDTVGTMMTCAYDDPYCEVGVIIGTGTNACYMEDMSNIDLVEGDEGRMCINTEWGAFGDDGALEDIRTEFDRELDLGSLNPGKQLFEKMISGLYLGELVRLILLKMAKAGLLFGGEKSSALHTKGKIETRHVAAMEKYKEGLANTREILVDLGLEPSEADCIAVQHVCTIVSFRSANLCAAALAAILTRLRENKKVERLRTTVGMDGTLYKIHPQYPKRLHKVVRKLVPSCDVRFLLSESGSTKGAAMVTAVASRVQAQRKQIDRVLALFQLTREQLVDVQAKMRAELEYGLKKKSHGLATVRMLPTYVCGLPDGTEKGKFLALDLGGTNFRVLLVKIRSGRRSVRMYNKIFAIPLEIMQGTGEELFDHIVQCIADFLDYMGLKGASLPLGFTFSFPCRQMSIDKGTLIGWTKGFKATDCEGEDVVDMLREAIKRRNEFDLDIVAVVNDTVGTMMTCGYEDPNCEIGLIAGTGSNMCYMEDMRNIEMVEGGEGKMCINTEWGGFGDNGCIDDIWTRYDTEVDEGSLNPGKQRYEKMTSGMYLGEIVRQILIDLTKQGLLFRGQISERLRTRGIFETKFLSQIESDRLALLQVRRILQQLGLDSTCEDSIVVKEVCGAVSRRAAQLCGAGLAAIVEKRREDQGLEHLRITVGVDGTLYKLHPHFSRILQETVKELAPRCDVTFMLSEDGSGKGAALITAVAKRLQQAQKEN
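Material: recombinant HKDC1 hexokinase; Amount: HKDC1 at 5 µg/mL; Medium: Tris pH 8.0 buffer with MgCl2, Tween-20, BSA, BME; Schedule: 90 min reaction incubation at room temperature, dark; Technique: coupled resazurin fluorescence, excitation 525 nm, emission 613 nm.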
G6PDH counter-1: L. mesenteroides G6PDH inhibition counter-screen; Purified L. mesenteroides G6PDH, diaphorase/resazurin coupled fluorescence, 45 min; inhibition, % at 5 µM; actives 0.12% (n = 200,000); AID 1020; in the data active means inhibition above about 50%
PfGluPho inh: PfG6PD (Plasmodium falciparum) enzyme inhibition; inhibition, % at 20 µM; PfGluPho enzyme, NADPH resazurin-diaphorase fluorescence; actives 0.78% (n = 350,000);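 active means inhibition reaching at least a set limit at 20 µM in the primary screen, cut at about 59% in these data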;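 further: 0% = DMSO wells with substrate and 100% = DMSO wells lacking glucose-6-phosphate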
Diaphorase inh: diaphorase inhibition or chemical oxidation counter-screen; diaphorase resazurin-to-resorufin fluorescence, NADH, 16 min; bacterial (C. kluyveri) enzyme, not human; inhibition, % at 20 µM; actives 0.69% (n = 190,000); AID 1217;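 active means primary screen inhibition at 20 µM above a set limit, cut at about 50% in these data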;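 further: plate controls were DMSO with full reaction for no effect and wells lacking NADH for full effect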
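controls = No-NADH positive control and DMSO neutral control | system = Clostridium kluyveri diaphorase enzyme | timing = reaction incubation of 16 min at room temperature | signal = resorufin fluorescence 544/590 nm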
G6PDH counter-2: counter-screen for TbHK1 inhibitors: Leuconostoc G6PDH inhibition; actives 7% (n = 210); AID 2516; inhibition, % at 10 µM; shares compounds with TbHK1 inh; purified G6PDH, NADH absorbance, 1 h;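 active means at least 50% inhibition in the glucose-6-phosphate dehydrogenase coupled counterscreen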
TbHK1 confirm: confirmation of Trypanosoma brucei hexokinase 1 inhibitors | shares compounds with TbHK1 inh | recombinant TbHK1, G6PDH-coupled NADH A340 absorbance | inhibition, % at 10 µM | actives 10% (n = 210) | AID 2560;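 active means inhibition of at least 50% in both of the two screening runs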;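 further: 0% and 100% set by the maximum and minimum signal control wells on each plate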
HKDC1 act conf: confirmation of human HKDC1 activators; AID 504708; inhibition, % at 20 µM; shares compounds with HKDC1 inhibitor; recombinant HKDC1, G6PDH/diaphorase resazurin fluorescence; stronger effect = lower value; actives 14% (n = 740);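 active means inhibition at or below a set negative limit, negative inhibition meaning the enzyme was activated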
PfG6PD confirm: confirmation of Plasmodium falciparum G6PD inhibitors. shares compounds with PfGluPho inh. recombinant PfGluPho, NADPH-diaphorase-resazurin fluorescence. inhibition, % at 20 µM. actives 34% (n = 2,400);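 active means inhibition of at least 50% at 20 µM in any single replicate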;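 further: 0% = DMSO with substrate and 100% = DMSO lacking glucose-6-phosphate substrate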
Diaphorase 10uM: inhibits diaphorase or oxidizes, flagging false PfG6PD hits; shares compounds with PfGluPho inh; diaphorase-coupled resazurin reduction, fluorescence, NADPH 10 uM; inhibition, % at 20 µM; actives 39% (n = 820); AID 504862;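 active means average inhibition reaching 50% or more with the compound at 20 µM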;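 further: resorufin red fluorescence formed as diaphorase reduces resazurin using NADPH; 0% = DMSO with enzyme and 100% = DMSO without enzyme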
Diaph ctr 30uM: diaphorase inhibition or oxidation at 30 uM NADPH. inhibition, % at 20 µM. Diaphorase/resazurin coupled assay, resorufin fluorescence. shares compounds with PfGluPho inh. actives 29% (n = 820). AID 504863;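 active means inhibition averaging 50% or more, tested at 20 µM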;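 further: 0% = DMSO with enzyme and 100% = DMSO wells lacking diaphorase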
* hit, by the source's call; x = no result shown.

SMILES | TbHK1 inh | HKDC1 inhibitor | G6PDH counter-1 | PfGluPho inh | Diaphorase inh | HKDC1 act conf | others
Cc1ccc(-n2c(N)c(C(=O)N3CCOCC3)sc2=S)cc1 | -23.3 | -13.8 | 10.9 | 53.0 | 3.4 | x
O=S(=O)(c1c(F)cccc1F)C1CCN(S(=O)(=O)c2ccc3c(c2)OCCO3)CC1 | x | -5.9 | x | -11.5 | x | x
COc1ccc(C(=O)Nc2cc(Cl)ccc2C(=O)O)cc1 | 53.3* | 6.2 | -0.8 | 104.8* | 10.2 | x | G6PDH counter-2=-20.2;TbHK1 confirm=65.1*;PfG6PD confirm=50.7*;Diaphorase 10uM=45.2;Diaph ctr 30uM=46.8
COC(=O)CCC(=O)Nc1sc(Cc2ccccc2)c(C)c1C(N)=O | 34.1 | -43.7 | 8.6 | 75.2* | x | -22.5 | PfG6PD confirm=63.1*;Diaphorase 10uM=26.8;Diaph ctr 30uM=-2.3
Cc1ccc2nc(-c3ccc(SCC(=O)O)nc3)[nH]c2c1 | -8.9 | 15.3 | 3.6 | 25.7 | 13.7 | x
C=CCOc1ccc(C=NNc2ccc(S(=O)(=O)Nc3ccccc3C(=O)O)cc2[N+](=O)[O-])cc1OC | x | 51.5* | x | -23.8 | x | -3.9
Cc1ccc(S(=O)(=O)NNc2c3ccccc3nc3ccc(Cl)cc23)cc1 | x | x | x | 31.1 | x | x
Cc1cc(C2=NNC(=Nc3ccc(S(=O)(=O)N4CCOCC4)cc3)SC2)c(C)n1C | -28.4 | -72.5 | x | 54.1 | x | -46.6*
Cc1cc(C)cc(-n2ccn(CC(=O)NCCc3ccccc3)c(=O)c2=O)c1 | x | -4.0 | x | -5.7 | x | x
O=C1/C(=C\c2ccc(Cl)c(Cl)c2)CN(C(=O)CCN2CCOCC2)C/C1=C/c1ccc(Cl)c(Cl)c1 | x | 60.7* | x | 60.2* | x | 16.8 | PfG6PD confirm=24.8
CCOc1ccc2nc3cc(NCc4ccc(OC)cc4)ccc3c(N)c2c1 | x | 36.1* | x | 67.2* | x | -3.6 | PfG6PD confirm=29.8
CCOCCCNC(=O)C(NC(=O)c1cnccn1)c1ccc(C)cc1 (stereo not drawn) | 55.5* | 0.7 | 1.8 | -3.3 | 15.5 | x | G6PDH counter-2=-4.7;TbHK1 confirm=2.7
COc1ccc(CNC2=CC(=O)CC(C)(C)C2)cc1 | 57.0* | -3.7 | 11.3 | 15.8 | -1.6 | x | G6PDH counter-2=-2.1;TbHK1 confirm=-2.8
CN(C)C(=O)N1CCc2ccc([N+](=O)[O-])cc21 | x | x | x | 1.7 | x | x
O=S(=O)(Cc1ccccc1Cl)CC(O)COc1ccccc1Cl (stereo not drawn) | 52.5* | -2.0 | 5.8 | 1.7 | 21.1 | x | G6PDH counter-2=12.9;TbHK1 confirm=12.2
CC(C)[C@H](NC(=O)c1ccc(Cl)cc1)C(=O)Nc1cccc(S(=O)(=O)N2CCOCC2)c1 | x | x | x | 16.9 | x | x
N#Cc1c(SCC(=O)Nc2nc3ccc(Br)cc3s2)sc2c(O)cc(=O)[nH]c12 | x | 33.8 | x | 0.5 | x | 44.9
CCc1c(C)c(C#N)c2nc3ccccc3n2c1NC | x | -65.6 | x | -58.2 | x | -43.3*
C#CCOCCOCCOCCNc1nc(N2CCN(C(=O)[C@H](CCC(=O)O)n3cc(C(N)[C@H](C)CC)nn3)CC2)nc(N2CCN(C(=O)[C@H](Cc3cc4ccccc4[nH]3)n3cc(C(N)[C@H](C)CC)nn3)CC2)n1 (stereo partly drawn) | -11.4 | x | -2.1 | x | -15.4 | x
NCC(O)c1ccc(O)c(O)c1 (stereo not drawn) | x | 6.8 | x | -7.1 | x | x
O=C(C1CCCO1)N1CCN(c2ncccn2)CC1 (stereo not drawn) | 56.3* | -4.5 | 5.1 | -5.7 | -6.9 | x | G6PDH counter-2=-8.5;TbHK1 confirm=-4.5
CCOC(=O)c1c(C)nc2c(c1-c1cc(OC)ccc1OC)C(=O)c1ccccc1-2 | -0.8 | -0.3 | -7.6 | -6.2 | 23.2 | x
CCc1cccc(NC(=O)NC2CCCCC2)c1 | 59.8* | 4.5 | 8.8 | 13.3 | 3.5 | x | G6PDH counter-2=-4.8;TbHK1 confirm=5.0
Cc1cc(=O)[nH]c(SCc2nnc(-c3ccccc3)o2)n1 | -5.5 | -3.9 | -1.8 | -5.9 | -0.1 | x
CN(C)c1ccc(C2Nc3cccc4cccc(c34)N2)cc1 | x | 8.2 | x | 41.2 | x | x
Cc1ccc(C(=O)NCC(C)NC(=O)c2ccc(C)c(C)c2)cc1C (stereo not drawn) | x | -6.5 | x | -3.3 | x | x
COC(=O)NC1CC2C=CC1C1C=CC21 (stereo not drawn) | x | x | x | 10.0 | x | x
